Measured values as given in ChEMBL document CHEMBL4261550, “Triazolopyrimidines identified as reversible myeloperoxidase inhibitors” (Medchemcomm, 2017).
pIC50: −log10 of the molar value. Calls of active or inactive are those of the source. The calls are words filed in the database; no cut-off is given here.

How the values were obtained:
Myeloperoxidase [1] = target: T1, Myeloperoxidase (Homo sapiens, UniProt P05164); test: Inhibition of human MPO assessed as reduction in enzyme-mediated chlorination by measuring reduction in HOCl formation preincubated for 10 mins followed by H2O2/NaCl addition and measured at 30 secs time interval for 5 mins by APF dye based fluorescence assay
T1 sequence (P05164 whole entry): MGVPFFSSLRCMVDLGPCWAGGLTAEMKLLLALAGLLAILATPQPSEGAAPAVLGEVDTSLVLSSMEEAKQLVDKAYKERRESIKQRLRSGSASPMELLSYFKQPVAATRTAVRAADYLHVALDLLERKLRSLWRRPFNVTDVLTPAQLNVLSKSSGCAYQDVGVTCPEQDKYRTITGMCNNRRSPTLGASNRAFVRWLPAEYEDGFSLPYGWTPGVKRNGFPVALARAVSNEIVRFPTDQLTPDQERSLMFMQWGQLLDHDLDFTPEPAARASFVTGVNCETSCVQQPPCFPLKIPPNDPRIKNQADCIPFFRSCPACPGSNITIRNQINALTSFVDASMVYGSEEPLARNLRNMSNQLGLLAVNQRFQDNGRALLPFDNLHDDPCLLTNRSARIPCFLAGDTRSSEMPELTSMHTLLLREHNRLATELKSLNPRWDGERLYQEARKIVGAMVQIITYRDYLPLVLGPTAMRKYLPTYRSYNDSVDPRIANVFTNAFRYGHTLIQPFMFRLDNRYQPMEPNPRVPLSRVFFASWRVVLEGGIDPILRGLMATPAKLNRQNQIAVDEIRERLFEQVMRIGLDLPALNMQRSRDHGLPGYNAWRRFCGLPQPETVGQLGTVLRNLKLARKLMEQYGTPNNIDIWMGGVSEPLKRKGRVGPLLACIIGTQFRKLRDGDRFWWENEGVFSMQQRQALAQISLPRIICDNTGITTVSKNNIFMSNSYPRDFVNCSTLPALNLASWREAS

Myeloperoxidase [2] = target: T1, Myeloperoxidase; test: Inhibition of human MPO peroxidase activity in presence of H2O2 measured at 30 secs time interval for 5 mins by amplex red reagent based fluorescence assay
Myeloperoxidase [3] = target: T1, Myeloperoxidase; test: Inhibition of human MPO assessed as reduction in enzyme-mediated chlorination by measuring reduction in HOCl formation in presence of H2O2/NaCl measured at 30 secs time interval for 5 mins by APF dye based fluorescence assay
[4] = target: T2, Myeloperoxidase (Homo sapiens) (UniProt P05164); test: Substrate activity at human MPO assessed as reversion of enzyme to resting state at 80 uM in presence of H2O2 by stopped flow assay
T2 sequence (whole entry): T1 sequence (P05164 whole entry)
In short: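 Stopped-flow at 25 °C: syringe 1 with 2 μM MPO and 5 μM H2O2 in phosphate buffer, syringe 2 with inhibitor and 5 μM H2O2; equal volumes rapidly mixed, spectra acquired in PDA mode to follow several MPO species; representative of numerous replicates.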

[5] = target: T2, Myeloperoxidase (Homo sapiens); test: Inhibition of human MPO assessed as reduction in enzyme-mediated chlorination by measuring reduction in HOCl formation at 10 uM preincubated for 10 mins followed by H2O2/NaCl addition and measured at 30 secs time interval for 5 mins by APF dye based fluorescence assay relative to control
In short: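 HTS APF chlorination, 1536-well: 1.75 nM human MPO with 20 μM H2O2 final, compound 10 μM final, preincubated 10 min; APF reagent added, fluorescence 485/535 nm read every 30 s for 5 min; slope normalized to DMSO (0%) and no-MPO wells (100% inhibition).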

[6] = Redox activity assessed as conversion of resazurin reagent to resorufin at 10 uM after 30 mins by fluorescence assay relative to control; type: physicochemical; conditions: 0.5 h
In short: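 Redox counterscreen: compound 10 μM final incubated with 5 μM resazurin reagent (final) 30 min; fluorescence intensity read; normalized to a reactive styrylpyrimidotriazinedione standard at 10 μM as 100%.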

[7] = Hypochlorus scavenging activity at 10 uM in presence of sodium hypochlorite after 15 mins by APF dye based fluorescence assay relative to control; type: functional
In short: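 NaOCl-scavenger counterscreen in 1536-well format: 50 μM NaOCl in place of MPO with APF reagent, compound 10 μM final; fluorescence intensity read after 15 min incubation; ≥20% loss of fluorescence flagged as interference.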

[8] = target: T2, Myeloperoxidase (Homo sapiens); test: Irreversible inhibition of human MPO peroxidase activity at 20 nM preincubated for up to 30 mins followed by H2O2 addition and 2 to 10 times compound dilution measured at 30 secs time interval for 5 mins by amplex red reagent based fluorescence assay
In short: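 MPO (20 nM, phosphate buffer) was preincubated with inhibitor and 100 nM H2O2 for 2, 10, 20 and 30 min. Inhibitor was at 5x–10x the Amplex Red IC50 when that IC50 was > 1 μM, or 2–10x the enzyme concentration when it was < 1 μM. Controls were peroxide with 0.2% DMSO, and 4-hydroxybenzoic acid hydrazide. Unbound inhibitor was removed on a G50 spin column. Flow-through was assayed by Amplex Red, and the initial rate gave % activity remaining versus control. Runs were repeated with 100 mM NaCl and 150 μM L-methionine.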

[9] = target: T2, Myeloperoxidase (Homo sapiens); test: Ratio of IC50 for human MPO chlorination preincubated for 10 mins to IC50 for human MPO chlorination without preincubation
Thyroid peroxidase = target: T3, Thyroid peroxidase (Homo sapiens, UniProt P07202); test: Inhibition of recombinant human C-terminal His6-tagged TPO (15 to 839 residues) expressed in baculovirus infected insect cells assessed as reduction in H2O2-catalyzed 3,5-iodo tyrosine formation using 3-iodotyrosine and potassium iodide preincubated for 10 mins followed by 3,5-iodo tyrosine/potassium iodide/H2O2 addition and measured after 15 mins
T3 sequence (P07202 whole entry): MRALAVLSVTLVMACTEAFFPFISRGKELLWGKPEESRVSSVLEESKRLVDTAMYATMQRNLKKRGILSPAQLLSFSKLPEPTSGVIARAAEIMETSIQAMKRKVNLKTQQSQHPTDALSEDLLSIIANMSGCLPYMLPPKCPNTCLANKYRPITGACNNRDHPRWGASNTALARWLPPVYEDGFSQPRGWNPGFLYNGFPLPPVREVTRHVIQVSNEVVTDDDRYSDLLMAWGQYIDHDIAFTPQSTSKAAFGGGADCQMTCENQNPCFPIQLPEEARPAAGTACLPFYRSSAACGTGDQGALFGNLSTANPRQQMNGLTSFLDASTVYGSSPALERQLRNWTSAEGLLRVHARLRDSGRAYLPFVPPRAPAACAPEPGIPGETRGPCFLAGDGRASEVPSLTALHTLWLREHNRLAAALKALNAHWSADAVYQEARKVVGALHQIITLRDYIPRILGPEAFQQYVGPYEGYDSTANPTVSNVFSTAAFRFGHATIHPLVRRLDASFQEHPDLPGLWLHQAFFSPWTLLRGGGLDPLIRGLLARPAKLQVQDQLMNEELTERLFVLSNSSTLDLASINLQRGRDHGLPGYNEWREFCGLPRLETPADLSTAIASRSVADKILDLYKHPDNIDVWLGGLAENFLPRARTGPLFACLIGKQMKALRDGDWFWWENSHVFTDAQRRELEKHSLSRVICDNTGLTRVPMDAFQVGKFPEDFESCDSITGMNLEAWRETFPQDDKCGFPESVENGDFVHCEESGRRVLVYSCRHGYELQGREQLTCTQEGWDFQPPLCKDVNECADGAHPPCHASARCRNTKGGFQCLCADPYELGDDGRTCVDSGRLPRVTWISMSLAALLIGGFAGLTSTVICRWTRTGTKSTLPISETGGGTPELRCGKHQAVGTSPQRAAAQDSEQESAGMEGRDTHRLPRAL
In short: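 TPO residues 15–839 with C-terminal His6, baculovirus/T. ni expressed, purified by Ni affinity, anion exchange and size exclusion; 4.0 nM in 100 mM KPi pH 7.4, 10 min rt preincubation with inhibitor; then 400 μM KI/240 μM 3-iodotyrosine mix and 20 μM H2O2 (added solutions); 3,5-iodotyrosine formation monitored.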

Myeloperoxidase [10] = target: T1, Myeloperoxidase; test: Inhibition of MPO in human neutrophils assessed as reduction in PMA-stimulated HOCl production incubated for 3 mins and measured for 25 mins by luminol reagent based luminescence assay
In short: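 Neutrophils from healthy donors isolated by dextran sedimentation then Ficoll-Paque, resuspended in HBSS; 1.106 cells/mL stimulated with 100 nM PMA; inhibitor 22 μM down to 1 nM (1:3, 10 doses) in 10% ethanol/50% PEG/40% water, 3 min at rt; luminol 100 μM final, read 25 min at 37 °C; rate taken from initial linear region.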

With `Nc1nc(OCc2cccc(OC(F)F)c2)c2nn[nH]c2n1` as the compound, how does the pIC50 (Myeloperoxidase [1]) read?
Its pIC50 is 6.70.

With `N[C@@H](Cc1c[nH]c2ccccc12)C(=O)OCc1ccccc1` as the compound, how does the pIC50 (Myeloperoxidase [2]) read?
Its pIC50 is under 4.89.

What about the pIC50 (Myeloperoxidase [3]) of the same compound?
Its pIC50 is 6.96.

What about the pIC50 (Myeloperoxidase [1]) of the same compound?
Its pIC50 is 6.70.

And the Activity [4]?
Its Activity is “Active”.

What about the inhibition [5] of the same compound?
The inhibition was 30%.

And the Activity [6]?
The Activity was “Not Active”.

And the Activity [7]?
Its Activity is under 20%.

With `Cc1ccccc1COc1nc(N)nc2[nH]nnc12` as the compound, how does the pIC50 (Myeloperoxidase [1]) read?
The pIC50 was 6.33.

For `NNC(=O)c1ccc(O)cc1`, which inhibition [8] is on record?
The inhibition was “Active”.

With `O=c1[nH]c(=S)n(C[C@H]2CCCO2)c2nc[nH]c12` as the compound, how does the pIC50 (Myeloperoxidase [2]) read?
The pIC50 was 7.92.

What about the pIC50 (Myeloperoxidase [3]) of the same compound?
The pIC50 was 7.25.

What about the pIC50 (Myeloperoxidase [1]) of the same compound?
Its pIC50 is 8.05.

What about the Ratio IC50 [9] of the same compound?
Its Ratio IC50 is 6.

What about the inhibition [5] of the same compound?
Its inhibition is 30%.

And the Activity [6]?
The Activity was “Not Active”.

And the pIC50 (Thyroid peroxidase)?
Its pIC50 is 5.41.

And the pIC50 (Myeloperoxidase [10])?
Its pIC50 is 6.00.

And the Activity [7]?
The Activity was under 20%.

With `Nc1nc(OCc2ccccc2F)c2nn[nH]c2n1` as the compound, how does the pIC50 (Myeloperoxidase [1]) read?
Its pIC50 is 7.11.

With `Cc1ccc(COc2nc(N)nc3[nH]nnc23)cc1` as the compound, how does the pIC50 (Myeloperoxidase [1]) read?
Its pIC50 is 6.29.

With `c1ccc(COc2ncnc3[nH]nnc23)cc1` as the compound, how does the pIC50 (Myeloperoxidase [1]) read?
Its pIC50 is under 4.89.

With `Nc1nc(OCc2ccc(C(F)(F)F)cc2)c2nn[nH]c2n1` as the compound, how does the pIC50 (Myeloperoxidase [1]) read?
Its pIC50 is 6.85.

With `Nc1nc(OCc2cccc(Cl)c2)c2nn[nH]c2n1` as the compound, how does the pIC50 (Myeloperoxidase [1]) read?
The pIC50 was 6.70.

With `Nc1nc(OCc2ccc(F)cc2)c2nn[nH]c2n1` as the compound, how does the pIC50 (Myeloperoxidase [1]) read?
The pIC50 was 7.33.

With `Oc1nc(OCc2ccccc2)c2nn[nH]c2n1` as the compound, how does the pIC50 (Myeloperoxidase [1]) read?
Its pIC50 is under 4.89.

With `Nc1nc(OCc2ccccc2)c2[nH]c(O)nc2n1` as the compound, how does the pIC50 (Myeloperoxidase [1]) read?
Its pIC50 is under 4.89.

With `Nc1nc(Oc2ccccc2)c2nn[nH]c2n1` as the compound, how does the pIC50 (Myeloperoxidase [1]) read?
Its pIC50 is under 4.89.

With `Cn1nnc2c(OCc3ccccc3)nc(N)nc21` as the compound, how does the pIC50 (Myeloperoxidase [1]) read?
Its pIC50 is under 4.89.

With `Nc1nc(OCCc2ccccc2)c2nn[nH]c2n1` as the compound, how does the pIC50 (Myeloperoxidase [1]) read?
The pIC50 was 6.20.

With `Nc1nc(OCc2ccccc2)c2[nH]cnc2n1` [6-O-BENZYLGUANINE] as the compound, how does the pIC50 (Myeloperoxidase [1]) read?
Its pIC50 is under 4.89.

With `CCNc1nc(OCc2ccccc2)c2nn[nH]c2n1` as the compound, how does the pIC50 (Myeloperoxidase [1]) read?
The pIC50 was 5.54.

With `COc1cccc(COc2nc(N)nc3[nH]nnc23)c1` as the compound, how does the pIC50 (Myeloperoxidase [1]) read?
The pIC50 was 6.31.

With `Nc1nc(OCc2ccccc2)c2cn[nH]c2n1` as the compound, how does the pIC50 (Myeloperoxidase [1]) read?
Its pIC50 is under 4.89.

With `Nc1nc(OCc2ccccc2Cl)c2nn[nH]c2n1` as the compound, how does the pIC50 (Myeloperoxidase [1]) read?
The pIC50 was 6.74.

With `Nc1nc(OCc2cccc(F)c2)c2nn[nH]c2n1` as the compound, how does the pIC50 (Myeloperoxidase [1]) read?
Its pIC50 is 7.40.
